The results in this text go back to ChEMBL document CHEMBL1151697, “Synthesis and structure-activity relationships for biphenyl H3 receptor antagonists with moderate anti-cholinesterase activity” (Bioorg Med Chem, 2008).

The target of experiment [1] is T1, Histamine H3 receptor (Homo sapiens, UniProt Q9Y5N1). Briefly: Antagonist activity at human histamine H3 receptor expressed in SK-N-MC cells by CRE-mediated beta-galactosidase reporter gene assay administered 10 mins before (R)-alpha-methylhistamine challenge after 6 hrs. Type of experiment: functional, cell-based. Put shortly:
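SK-N-MC cells stably carrying human H3 and a β-galactosidase reporter. Compound added to medium, forskolin 5 min later, then (R)-α-methylhistamine 10 min after compound; 6 h at 37 °C. Cells lysed in phosphate assay buffer (pH 8) with 0.5% Triton and 40 mM β-mercaptoethanol; β-galactosidase read at 570 nm. Means of 4–6 experiments.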

Experiment [2] concerns SK-N-MC. Briefly: Cytotoxicity against human SK-N-MC cells at 10 uM after 6 hrs by MTT test. Type of experiment: functional, cell-based. The method in brief:
(§1)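 MTT viability test: SK-N-MC cells held 6 h with compound (1–10 µM) or vehicle. MTT (5 mg/ml stock) added for 3 h, cells washed in PBS, formazan dissolved in 0.1 N HCl in isopropanol, absorbance read at 570 nm. Viability given relative to control.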
Background: Tetrazolium assays rely on reduction of a dye to a coloured formazan, in cell work by metabolically active cells.

Experiment [3] has as its system SK-N-MC. Briefly: Cytotoxicity against human SK-N-MC cells at 1 uM after 6 hrs by MTT test. Type of experiment: functional, cell-based. Put shortly: as §1
Experiment [4] has as its target Histamine H1 receptor (Cavia porcellus) (UniProt P31389). Briefly: Antagonist activity at histamine H1 receptor in guinea pig terminal ileum. Format: functional, tissue-based. Put shortly: (§2)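 Guinea-pig (250–350 g) terminal ileum (H1) suspended isometrically in Krebs–Henseleit at 37 °C, aerated 95% O2–5% CO2. Cumulative histamine curves (1 nM to 1 µM) run without and with compound up to 10 µM. pKB (apparent pA2) from Furchgott's equation; pD2′ from Van Rossum's equation when antagonism was non-surmountable.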

Experiment [5] concerns the target Histamine H2 receptor (Cavia porcellus) (UniProt P47747). Put plainly: Antagonist activity at histamine H2 receptor in guinea pig atrium assessed as changes in rate of spontaneous beat at upto 10 uM. Type of experiment: functional, tissue-based. The following applies: Cardiac atrium. The method in brief: (§3)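 Guinea-pig atria (H2) in Ringer–Locke at 31 °C (mM: NaCl 154.0, KCl 5.6, CaCl2 1.08, NaHCO3 5.95, glucose 11.1), gassed 95% O2–5% CO2. Spontaneous beating rate recorded by cardiotachograph. Cumulative dimaprit curves (0.1–100 µM) run without and with compound up to 10 µM. Affinity given as pKB by Furchgott, or as pD2′ by Van Rossum if non-surmountable.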

Experiment [6] deals with Histamine H4 receptor (Homo sapiens, UniProt Q9H3N8). Put plainly: Displacement of [3H]histamine from human histamine H4 receptor expressed in SK-N-MC cells at upto 10 uM. For orientation: Displacement assays read how much labelled ligand stays bound in the presence of the test substance.
For experiment [7], the target named is T2, Acetylcholinesterase (Rattus norvegicus, UniProt P37136).
T2 sequence (P37136 whole entry): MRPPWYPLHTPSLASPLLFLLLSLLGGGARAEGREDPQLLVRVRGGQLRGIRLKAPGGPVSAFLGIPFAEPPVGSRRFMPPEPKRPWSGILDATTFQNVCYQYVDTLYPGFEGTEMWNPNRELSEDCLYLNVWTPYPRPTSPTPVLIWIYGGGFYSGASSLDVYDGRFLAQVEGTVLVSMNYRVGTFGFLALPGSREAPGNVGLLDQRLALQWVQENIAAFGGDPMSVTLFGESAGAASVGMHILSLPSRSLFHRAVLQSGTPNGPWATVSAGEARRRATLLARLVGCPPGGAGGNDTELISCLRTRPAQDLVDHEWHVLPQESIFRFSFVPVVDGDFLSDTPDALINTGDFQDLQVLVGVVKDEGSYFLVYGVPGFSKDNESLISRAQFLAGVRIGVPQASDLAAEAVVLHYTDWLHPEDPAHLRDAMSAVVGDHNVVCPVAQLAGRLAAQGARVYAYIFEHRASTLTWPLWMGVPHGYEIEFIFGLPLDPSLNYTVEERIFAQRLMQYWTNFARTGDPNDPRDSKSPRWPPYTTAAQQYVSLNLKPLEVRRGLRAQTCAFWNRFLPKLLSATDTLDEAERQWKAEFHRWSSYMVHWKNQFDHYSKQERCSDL
Briefly: Inhibition of acetylcholinesterase in Wistar rat brain homogenate by Ellman's method. Format: tissue-based. In general terms: DTNB colorimetry detects thiols as they appear.

In experiment [8] the target is T3, Acetylcholinesterase (Rattus norvegicus) (UniProt P37136).
T3 sequence (whole entry): T2 sequence (P37136 whole entry)
Briefly: Inhibition of acetylcholinesterase in Wistar rat brain homogenate at upto 1 to 100 uM by Ellman's method. Type of experiment: tissue-based. The method in brief:
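Male Wistar rat (150–200 g) brain homogenate in 0.1 M phosphate buffer (pH 8.0) with DTNB (5 mM) and compound at 1–100 µM. Reaction started at 37 °C by adding acetylthiocholine (75 mM solution) and stopped after 15 min with 4% formalin. 5-Thio-2-nitrobenzoate absorbance at 412 nm. Percent inhibition versus control; reported as pIC50.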

The target in experiment [9] is Histamine H3 receptor (Cavia porcellus) (UniProt Q9JI35). Put plainly: Antagonist activity at histamine H3 receptor in electrically-stimulated guinea pig ileum assessed as inhibition of (R)-alpha-methylhistamine-induced twitch contraction in presence of 1 uM mepyramine. Format: functional, tissue-based. Put shortly: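 Guinea-pig ileum, electrically stimulated (0.1 Hz, 1 ms, submaximal voltage). Twitch inhibition by cumulative (R)-α-methylhistamine (1 nM to 1 µM) with 1 µM mepyramine present. Compounds tested at 1 nM to 30 µM. Potency as pKB from Furchgott's equation, or as pD2′ (Van Rossum) for non-surmountable antagonism.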

Experiment [10] has as its target T3, Acetylcholinesterase (Rattus norvegicus). Briefly: Inhibition of acetylcholinesterase in Wistar rat brain homogenate at upto 10 uM by Ellman's method. Type of experiment: tissue-based.
Experiment [11] addresses Histamine H3 receptor (Rattus norvegicus, UniProt Q9QYN8). Put plainly: Displacement of [3H]RAMHA from histamine H3 receptor in Wistar rat brain membrane. Type of experiment: cell membranes. The method in brief:
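Membranes from male Wistar rat brain (150–200 g) incubated 45 min with 0.5 nM [3H]RAMHA and compound (0.03 nM to 10 µM) in 50 mM Tris–HCl pH 7.4, 50 mM NaCl, 0.5 mM EDTA. Vacuum filtration, two ice-cold buffer rinses. Nonspecific binding set with 10 µM thioperamide. pKi by Cheng–Prusoff.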

Experiment [12] has as its target T1, Histamine H3 receptor. Put plainly: Displacement of [3H]RAMHA from human histamine H3 receptor expressed in SK-N-MC cells. Format: cell-based. The method in brief:
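SK-N-MC membranes bearing human H3 incubated 60 min at room temperature with 0.5 nM [3H]-(R)-α-methylhistamine and competitor (0.01 nM to 10 µM). Rapid filtration, two washes in ice-cold 50 mM Tris–HCl/5 mM EDTA. Nonspecific binding with 10 µM histamine. pKi via Cheng–Prusoff; means of 4–6 experiments.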

For experiment [13], the target named is Histamine H1 receptor (Cavia porcellus) (UniProt P31389). Briefly: Antagonist activity at histamine H1 receptor in guinea pig terminal ileum at upto 10 uM. Type of experiment: functional, tissue-based. The method in brief:
as §2

The target of experiment [14] is Histamine H2 receptor (Cavia porcellus) (UniProt P47747). Briefly: Antagonist activity at histamine H2 receptor in guinea pig atrium assessed as changes in rate of spontaneous beat at upto 1 uM. The following applies: Cardiac atrium. Type of experiment: functional, tissue-based. Put shortly: as §3

Each structure is given as a SMILES string. The source made the active and inactive calls. The calls are words filed in the database; no cut-off is given here.

Sequence of Histamine H3 receptor (Rattus norvegicus, UniProt Q9QYN8) (Q9QYN8 whole entry): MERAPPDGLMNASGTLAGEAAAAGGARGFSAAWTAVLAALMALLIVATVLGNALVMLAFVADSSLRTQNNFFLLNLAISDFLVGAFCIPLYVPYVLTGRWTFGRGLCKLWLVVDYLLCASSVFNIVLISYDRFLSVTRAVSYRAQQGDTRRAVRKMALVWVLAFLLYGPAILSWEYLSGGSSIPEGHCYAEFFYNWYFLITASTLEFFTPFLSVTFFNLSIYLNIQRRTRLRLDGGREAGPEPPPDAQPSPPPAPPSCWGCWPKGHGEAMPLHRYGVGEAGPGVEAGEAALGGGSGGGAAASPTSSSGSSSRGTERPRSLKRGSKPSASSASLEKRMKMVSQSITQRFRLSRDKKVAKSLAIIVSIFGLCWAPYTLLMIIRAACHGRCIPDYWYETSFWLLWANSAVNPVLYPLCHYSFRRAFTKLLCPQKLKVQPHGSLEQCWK
Sequence of Histamine H3 receptor (Cavia porcellus) (Q9JI35 whole entry): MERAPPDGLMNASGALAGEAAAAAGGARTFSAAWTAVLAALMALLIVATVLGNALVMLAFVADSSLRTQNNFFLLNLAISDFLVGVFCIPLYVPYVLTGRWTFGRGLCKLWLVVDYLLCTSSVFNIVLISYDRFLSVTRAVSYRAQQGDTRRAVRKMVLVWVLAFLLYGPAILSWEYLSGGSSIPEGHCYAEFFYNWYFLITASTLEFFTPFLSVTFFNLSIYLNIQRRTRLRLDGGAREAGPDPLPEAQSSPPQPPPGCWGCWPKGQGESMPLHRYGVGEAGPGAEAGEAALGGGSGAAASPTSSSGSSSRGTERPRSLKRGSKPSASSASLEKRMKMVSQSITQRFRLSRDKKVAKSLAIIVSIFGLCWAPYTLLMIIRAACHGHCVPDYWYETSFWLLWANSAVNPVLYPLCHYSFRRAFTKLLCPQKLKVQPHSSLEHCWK
T1 sequence (Q9Y5N1 whole entry): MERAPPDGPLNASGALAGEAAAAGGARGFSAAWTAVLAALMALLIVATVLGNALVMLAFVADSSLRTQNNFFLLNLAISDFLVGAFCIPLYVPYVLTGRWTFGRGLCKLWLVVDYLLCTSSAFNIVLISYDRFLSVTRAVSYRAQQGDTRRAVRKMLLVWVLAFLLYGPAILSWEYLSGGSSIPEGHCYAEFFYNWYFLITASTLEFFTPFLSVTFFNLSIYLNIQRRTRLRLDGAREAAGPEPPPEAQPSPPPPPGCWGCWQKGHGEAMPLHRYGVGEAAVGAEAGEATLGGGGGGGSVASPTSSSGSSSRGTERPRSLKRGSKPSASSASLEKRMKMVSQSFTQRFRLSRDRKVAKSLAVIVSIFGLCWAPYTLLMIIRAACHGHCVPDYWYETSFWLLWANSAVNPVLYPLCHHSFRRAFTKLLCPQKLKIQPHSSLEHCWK
Sequence of Histamine H4 receptor (Q9H3N8 whole entry): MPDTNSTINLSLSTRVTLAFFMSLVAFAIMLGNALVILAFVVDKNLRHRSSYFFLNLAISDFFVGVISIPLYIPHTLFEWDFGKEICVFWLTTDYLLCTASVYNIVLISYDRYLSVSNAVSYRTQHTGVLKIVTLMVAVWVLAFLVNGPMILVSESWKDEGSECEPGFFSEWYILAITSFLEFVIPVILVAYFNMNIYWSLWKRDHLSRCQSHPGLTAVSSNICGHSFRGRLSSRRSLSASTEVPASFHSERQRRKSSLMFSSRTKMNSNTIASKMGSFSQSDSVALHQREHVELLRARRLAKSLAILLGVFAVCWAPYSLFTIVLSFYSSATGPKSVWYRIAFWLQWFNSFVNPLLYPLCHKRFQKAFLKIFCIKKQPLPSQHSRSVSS
Sequence of Histamine H2 receptor (Cavia porcellus) (P47747 whole entry): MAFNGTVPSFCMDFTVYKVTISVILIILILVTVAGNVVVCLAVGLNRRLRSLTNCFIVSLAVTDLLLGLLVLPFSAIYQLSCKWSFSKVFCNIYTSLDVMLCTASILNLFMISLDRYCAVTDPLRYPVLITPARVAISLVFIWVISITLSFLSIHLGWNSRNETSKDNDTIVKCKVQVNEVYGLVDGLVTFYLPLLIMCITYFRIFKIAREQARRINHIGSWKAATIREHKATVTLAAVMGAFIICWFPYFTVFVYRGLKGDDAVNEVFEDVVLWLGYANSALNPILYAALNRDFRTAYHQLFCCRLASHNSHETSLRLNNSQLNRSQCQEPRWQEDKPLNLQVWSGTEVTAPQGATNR
Sequence of Histamine H1 receptor (Cavia porcellus) (P31389 whole entry): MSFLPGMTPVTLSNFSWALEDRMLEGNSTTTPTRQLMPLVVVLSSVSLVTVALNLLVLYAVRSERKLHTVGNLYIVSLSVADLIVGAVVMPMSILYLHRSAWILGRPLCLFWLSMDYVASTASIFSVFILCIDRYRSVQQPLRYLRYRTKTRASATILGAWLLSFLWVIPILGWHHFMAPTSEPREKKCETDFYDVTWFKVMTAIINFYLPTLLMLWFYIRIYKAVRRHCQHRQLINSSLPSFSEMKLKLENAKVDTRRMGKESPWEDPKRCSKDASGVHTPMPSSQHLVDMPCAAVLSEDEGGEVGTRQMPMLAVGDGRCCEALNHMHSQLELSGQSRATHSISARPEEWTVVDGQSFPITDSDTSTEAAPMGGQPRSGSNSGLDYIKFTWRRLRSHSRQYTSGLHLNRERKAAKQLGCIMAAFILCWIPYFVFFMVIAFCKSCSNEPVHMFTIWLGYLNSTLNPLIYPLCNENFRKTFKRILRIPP

On to `CC(=O)N1CCN(Cc2ccc(-c3ccc(CN4CCCCC4)cc3)cc2)CC1`, for which the pKb (commonly the negative decadic logarithm of the Kb, by convention in mol/L) in experiment [1] is 7.86; in experiment [9], 7.79. Also, the Activity entry in [2] and in [3] was “Not toxic” in each case. This compound yielded a pD2 in [4] of 4.46. In addition, the result in experiment [5] and in experiment [6] was inactive. Also, the midpoint of inhibition in experiment [7], the IC50, lay at 11500 nM. Also, in [8], the inhibition (usually the drop in the measured response relative to a control, in per cent) was 79%.

For the compound `CC1CCN(Cc2ccc(-c3ccc(CN4CCC(C)CC4)cc3)cc2)CC1`, the pKb was determined as 7.68 in experiment [1], 5.89 in experiment [4] and 7.3 in experiment [9]. The Activity result in experiment [2] and in experiment [3] was “Not toxic” in each case. In addition, the outcome in [5] and in [6] was inactive. Also, inhibition in experiment [7] was half-maximal at 3550 nM (IC50). Besides, the inhibition in experiment [8] was 83%.

As for `CCN(CC)Cc1ccc(-c2ccc(CN(CC)CC)cc2)cc1`, the result in experiment [10], in experiment [5], in experiment [6] and in experiment [13] was inactive. The values for the negative-log Kb (pKb) in experiment [1] and in [9] were 8.96 and 9.34, respectively. Also, the Ki (as a rule, the equilibrium dissociation constant of an inhibitor or competing ligand from its target) in experiment [11] is 2.4 nM; in experiment [12] it was 2.82 nM. Also, the Activity entry in experiment [2] and in experiment [3] was “Not toxic” each time.

In the case of `c1cc(-c2ccc(CN3CCOCC3)cc2)ccc1CN1CCCCC1`, the outcome in experiment [10], in [5], in [6] and in experiment [13] was inactive. Further, the pKb was found to be 7.77 in experiment [1] and 9.07 in [9]. Further, the Ki in experiment [11] was 15.5 nM; in [12], 19.5 nM. Also, the Activity entry in experiment [2] and in experiment [3] was “Not toxic” in each case.

For the compound `CN(C)CCc1ccc(-c2ccc(CCN(C)C)cc2)cc1`, the result in experiment [10], in experiment [5], in experiment [6] and in experiment [13] was inactive. For the same compound, the negative-log Kb (pKb) worked out at 8.06 in experiment [1] and 8.04 in experiment [9]. Further, the inhibition constant Ki in experiment [11] is 19.5 nM; in experiment [12], 5.13 nM.

Turning to `CCCN(CCC)Cc1ccc(-c2ccc(CC(=O)N3CCCCC3)cc2)cc1`, the pKb was determined as 6.96 in experiment [1], 5.44 in experiment [4] and 7.24 in [9]. Further, the inhibitory constant (Ki) in experiment [11] was 178 nM; in experiment [12], 251 nM. The Activity entry in [2] and in experiment [3] was “Not toxic” each time. Besides, the outcome in [6] and in [14] was inactive. In [7], it took 10500 nM to reach half-maximal inhibition (IC50). The compound further came in with an inhibition in [8] of 65%.

Consider `CN(Cc1ccc(-c2ccc(CN3CCCCC3)cc2)cc1)C1CCCCC1`, for which the negative logarithm of the Kb (pKb) came out at 9.19 in experiment [1], 5.56 in experiment [4] and 8.46 in experiment [9]. The Ki was 7.41 nM in experiment [11] and 2.75 nM in [12]. The Activity entry in [2] and in experiment [3] was “Not toxic” in each case. Moreover, the outcome in experiment [5] and in experiment [6] was inactive. Further, the IC50 (in general, the midpoint of a concentration-inhibition curve) in [7] is 1380 nM. Besides, the inhibition in experiment [8] turned out to be 93%.

Take `C(CCCCN1CCCCC1)CCCCN1CCCCC1`: the Ki in experiment [11] was 15.8 nM; in experiment [12], 4.47 nM.

With `CN(C)Cc1ccc(-c2ccc(CN(C)C)cc2)cc1`, the result in experiment [10], in [5], in experiment [6] and in experiment [13] was inactive. In addition, the negative logarithm of the Kb (pKb) worked out at 8.17 in [1] and 8.46 in experiment [9]. The Activity entry in experiment [2] and in experiment [3] was “Not toxic” throughout.

Take `c1cc(-c2ccc(CN3CCOCC3)cc2)ccc1CN1CCOCC1`: the result in [10], in experiment [5], in experiment [6] and in experiment [13] was inactive. The compound further showed a pKb in [1] of 7.67. Further, the Activity result in experiment [2] and in [3] was “Not toxic” in each case.

Regarding `CCN(CC)Cc1ccc(-c2ccc(CN3CCCCC3)cc2)cc1`, the result in [10], in experiment [5], in [6] and in [13] was inactive. Moreover, the pKb in experiment [1] was 8.9; in [9], 9.41. For the same compound, the Ki in [11] is 2.57 nM; in experiment [12], 1.95 nM. The Activity entry in experiment [2] and in [3] was “Not toxic” each time.

For `CC1CCN(Cc2ccc(-c3ccc(CN4CCCCC4)cc3)cc2)CC1`, the results for the pKb in experiment [1] and in experiment [9] were 8.64 and 8.75, respectively. Moreover, the values for the Ki in [11] and in [12] were 5.75 nM and 2.4 nM, respectively. Moreover, the Activity result in experiment [2] and in experiment [3] was “Not toxic” each time. The outcome in experiment [5], in [6] and in [13] was inactive. The IC50 in experiment [7] was 1410 nM. This compound gave an inhibition in experiment [8] of 93%.

Turning to `CCCN(CCC)Cc1ccc(-c2ccc(CN3CCCCC3)cc2)cc1`, the pKb in [1] is 8.18; in [4], 5.48; in [9], 9.12. Further, the Ki was 3.16 nM in experiment [11] and 1.74 nM in [12]. In addition, the Activity entry in [2] and in experiment [3] was “Not toxic” each time. The outcome in experiment [5] and in experiment [6] was inactive. The concentration for half-maximal inhibition (IC50) in experiment [7] was 1480 nM. This compound also showed an inhibition in [8] of 93%.

Regarding `O=C1CCCCN1Cc1ccc(-c2ccc(CN3CCCCC3)cc2)cc1`, the result in experiment [10], in [5], in experiment [6] and in [13] was inactive. The negative logarithm of the Kb (pKb) in experiment [1] stood at 7.46; in experiment [9] it was 7.57. For the same compound, the Activity entry in experiment [2] and in experiment [3] was “Not toxic” throughout.
